The values that follow come from article PMC10590554 (Drug Design, Development and Therapy, 2023).

Several values for one entry are separate records, joined by “and”; a condition that tells them apart may be missing. Equal entries are not always repeated. Where two headings read alike, the source gives them in different places.

For series [1] the following is noted: co-administration with itraconazole; cited from earlier work.
The conditions of series [2]: with itraconazole, rats; cited from earlier work.
The conditions of series [3]: with itraconazole, humans; cited from earlier work.
For series [4] the following is noted: cited from earlier work.
The conditions of series [5]: with flavoured water; cited from earlier work.
The format of series [6] is in vivo, Sprague-Dawley rats. Particulars: rats. In a few lines:
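Male Sprague-Dawley rats (220–260 g), acclimatised one week, fasted 12 h with free water, n=7/group. Single dose of vehicle (0.5% CMC-Na), simvastatin 2 mg/kg or itraconazole 15 mg/kg, then erlotinib 12 mg/kg in 0.5% CMC-Na by oral gavage 30 min later. Tail-vein blood taken into heparin at 0–24 h; plasma assayed by UPLC-MS/MS with tinidazole IS. Mean ± SD; ANOVA with Dunnett; Tmax by Wilcoxon signed-rank.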

The test system of another series is CYP3A4. Particulars: human microsomes and cDNA expressed human CYP enzymes; cited from earlier work.
A short description of series [7]: Stability of erlotinib in rat plasma. The format is in vitro ADME. The note with it: various storage conditions, QC 8 and 800 ng/mL. In a few lines:
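Blank rat plasma spiked with erlotinib QC at 8 and 800 ng/mL, five replicates per level. Held at room temperature 4 h, at −80°C for 60 days, or through 3 freeze-thaw cycles; processed samples held 4°C 24 h. Acetonitrile-tinidazole protein precipitation, then UPLC-MS/MS against a 5–1000 ng/mL 1/x²-weighted curve. Accuracy taken as measured/theoretical concentration ×100%.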

For series [8] the following is noted: with ketoconazole (CYP3A4 inhibitor); cited from earlier work.
The conditions of series [9]: after oral administration; cited from earlier work.
The mark [10] stands for this setting: itraconazole group vs erlotinib alone group, P<0.05.
[11] abbreviates: itraconazole group vs erlotinib alone group, not significant.
Setting [12] is: simvastatin group vs erlotinib alone group, P>0.05.

`N#CC1(c2ccc(NC(=O)c3cccnc3NCc3ccncc3)cc2)CCCC1` [apatinib]: the “reduction of CL/F of apatinib” value in series [1] is 40%.
As to `CCc1nc(C(N)=O)c(Nc2ccc(N3CCC(N4CCN(C)CC4)CC3)c(OC)c2)nc1NC1CCOCC1` [gilteritinib], the “increase of exposure of gilteritinib” value in series [2] is 1.4 fold; in series [3], 2.2 fold.
Turning to `CC/C(=C(\c1ccccc1)c1ccc(OCCN(C)C)cc1)c1ccccc1` [tamoxifen], in [4] (combined with erlotinib vs single administration), the “increase of Cmax of tamoxifen” value is given as 46%.
In the case of `C#Cc1cccc(Nc2ncnc3cc(OCCOC)c(OCCOC)cc23)c1` [Erlotinib, erlotinib], in series [5], the “increase of AUC of erlotinib” value is recorded as 200% and the “increase of Cmax of erlotinib” value is 95%. Further, the “increase of AUC” value in [6] (15 mg/kg itraconazole with 12 mg/kg erlotinib vs erlotinib alone, P<0.05) was determined as 32.3%. Moreover, in series [6] (setting [10]), the “decrease of CL/F” value is ~24.24% and 24.2%; the “increase of AUC0-t” value is reported as “approximately 32.32%”; the “increase of AUC0-∞” value is recorded as ~32.29%; the “increase of Cmax” value is ~33.54% and 33.5%. For the same compound, in [6] (setting [11]), the “decrease of Vz/F” value is listed as “approximately 19.30%” and the “increase of t1/2” value was ~5.33%. In [6] (itraconazole group, P<0.05), the “AUC0-t, fold higher than erlotinib alone group” value was “approximately 1.32 fold”; the “AUC0-∞, fold higher than erlotinib alone group” value is “approximately 1.32 fold”; the “Cmax, fold higher than erlotinib alone group” value is ~1.34 fold. Further, in series [6] (setting [12]), the “decrease of CL/F” value was “approximately 6.06%”, the “increase of AUC0-∞” value is recorded as ~9.50%, the “increase of Cmax” value was ~3.80% and the “increase of Vz/F” value is ~1.16%. In series [6] (setting [12]), the “increase of t1/2” value is reported as ~7.56%. In the series on CYP3A4, the “share of metabolism by CYP3A4” value is given as 70%. Besides, the “Accuracy over all stability conditions” value in series [7] is listed as 87.56–112.17%. Further, in series [8], the “increase of AUC of erlotinib” value is recorded as 86% and the “increase of Cmax of erlotinib” value is on record as 102%. Moreover, in series [9], the “eliminated via urine and feces route” value is 91%. Also, the “reduction of AUC of erlotinib” value in series [4] (combined with tamoxifen vs single administration) was 54%.
